According to ChEMBL document CHEMBL1240350, “In vitro activity of CEM-101 against Streptococcus pneumoniae and Streptococcus pyogenes with defined macrolide resistance mechanisms” (Antimicrob Agents Chemother, 2010):
Values after ≈ are worked out from the molar mass of the structure shown.

How the values were obtained:
[1] = test system: Streptococcus pyogenes; assay: Antibacterial activity against Streptococcus pyogenes harboring erm(B) gene after overnight incubation by agar dilution method; format: functional
Method in brief: (§1)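 Clinical isolates collected 1998–2008, with macrolide-resistance genes confirmed by PCR. MICs by agar dilution on Mueller-Hinton agar with 5% sheep blood. Inoculum 10^4 CFU/spot, incubated overnight at 35°C in ambient air. S. pneumoniae ATCC 49619 was the quality-control strain in every run.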

[2] = test system: Streptococcus pyogenes; assay: Antibacterial activity against macrolide-resistant Streptococcus pyogenes 2094 harboring erm(A) gene after 43 passages and 10 compound-free subculturing by retest method
[3] = test system: Streptococcus pneumoniae; assay: Antibacterial activity against macrolide-resistant Streptococcus pneumoniae harboring mutation in L4 ribosomal protein after overnight incubation by agar dilution method; format: functional
Method in brief: (§2)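 Agar dilution MICs on Mueller-Hinton agar with 5% sheep blood. Inoculum 10^4 CFU/spot, incubated overnight at 35°C in ambient air. Clinical S. pneumoniae or group A streptococcal isolates; resistance genotypes (erm(B), erm(A), mef(A)/mef(E)) were assigned by PCR. S. pneumoniae ATCC 49619 served as QC strain in each run. Range, MIC50 and MIC90 reported per phenotype group.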

[4] = test system: Streptococcus pneumoniae; assay: Antibacterial activity against macrolide-resistant Streptococcus pneumoniae 2686 harboring mutation in L4 ribosomal protein after overnight incubation by agar dilution method; format: functional
[5] = test system: Streptococcus pyogenes; assay: Antibacterial activity against macrolide-resistant Streptococcus pyogenes 2011 harboring mef(A) gene after 35 passages and 10 compound-free subculturing by retest method
[6] = test system: Streptococcus pneumoniae; assay: Antibacterial activity against Streptococcus pneumoniae harboring erm(A) gene after overnight incubation by agar dilution method; format: functional; method in brief: as §1
[7] = test system: Streptococcus pyogenes; assay: Antibacterial activity against macrolide-susceptible Streptococcus pyogenes 2132 after 50 passages following overnight incubation by agar dilution method
[8] = test system: Streptococcus pneumoniae; assay: Antibacterial activity against macrolide-resistant Streptococcus pneumoniae 2686 harboring mutation in L4 ribosomal protein after 22 passages and 10 compound-free subculturing by retest method; format: functional
[9] = test system: Streptococcus pneumoniae; assay: Antibacterial activity against penicillin-resistant Streptococcus pneumoniae after overnight incubation by agar dilution method; format: functional
Method in brief: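 Agar dilution on Mueller-Hinton agar supplemented with 5% sheep blood. Inoculum 10^4 CFU/spot, incubated overnight at 35°C in ambient air. Test strains were clinical pneumococcal isolates. S. pneumoniae ATCC 49619 was included as the quality control strain in each run. MIC range, MIC50 and MIC90 were reported for each susceptibility category.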

[10] = test system: Streptococcus pneumoniae; assay: Antibacterial activity against macrolide-resistant Streptococcus pneumoniae 3665 harboring mef(A) gene after overnight incubation by agar dilution method; format: functional
[11] = test system: Streptococcus pneumoniae; assay: Antibacterial activity against macrolide-resistant Streptococcus pneumoniae harboring erm(B) and mef(A) gene after overnight incubation by agar dilution method; format: functional; method in brief: as §2
[12] = test system: Streptococcus pneumoniae; assay: Antibacterial activity against macrolide-resistant Streptococcus pneumoniae harboring erm(B) gene after overnight incubation by agar dilution method; format: functional; method in brief: as §2
[13] = test system: Streptococcus pneumoniae; assay: Antibacterial activity against macrolide-resistant Streptococcus pneumoniae 24 harboring erm(B) gene after 14 passages and 10 compound-free subculturing by retest method; format: functional
Method in brief: (§3)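 Multistep selection by daily serial passage in subinhibitory drug concentrations. Medium was cation-adjusted Mueller-Hinton broth plus 5% lysed horse blood. Each day the next inoculum came from the tube 1–2 dilutions below the MIC whose turbidity matched the growth control, for up to 50 days. Clone MICs by CLSI macrodilution; identity to the parent confirmed by SmaI PFGE.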

[14] = test system: Streptococcus pneumoniae; assay: Antibacterial activity against macrolide-susceptible Streptococcus pneumoniae 1077 after 15 passages and 10 compound-free subculturing by retest method; format: functional
[15] = test system: Streptococcus pneumoniae; assay: Antibacterial activity against macrolide-susceptible Streptococcus pneumoniae 7127 harboring S20N mutation in L4 ribosomal protein and A105V mutation in L22 ribosomal protein after 15 passages and 10 compound-free subculturing by retest method; format: functional
[16] = test system: Streptococcus pneumoniae; assay: Antibacterial activity against penicillin-intermediate Streptococcus pneumoniae after overnight incubation by agar dilution method; format: functional
Method in brief: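 Agar dilution on Mueller-Hinton agar supplemented with 5% sheep blood, inoculum 10^4 CFU/spot, read after overnight incubation at 35°C in ambient air. Clinical isolates with defined genotypes; S. pneumoniae ATCC 49619 quality control strain included in each run. MIC50/MIC90 are MICs inhibiting 50% and 90% of isolates.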

[17] = test system: Streptococcus pyogenes; assay: Antibacterial activity against macrolide-resistant Streptococcus pyogenes 2011 harboring mef(A) gene after overnight incubation by agar dilution method
[18] = test system: Streptococcus pneumoniae; assay: Antibacterial activity against macrolide-resistant Streptococcus pneumoniae 2686 harboring mutation in L4 ribosomal protein after 25 passages and 10 compound-free subculturing by retest method; format: functional
[19] = test system: Streptococcus pyogenes; assay: Antibacterial activity against macrolide-resistant Streptococcus pyogenes harboring erm(A) gene after overnight incubation by agar dilution method; format: functional; method in brief: as §2
[20] = test system: Streptococcus pneumoniae; assay: Antibacterial activity against macrolide-resistant Streptococcus pneumoniae 1076 harboring erm(B) and mef(A) gene after 14 passages and 10 compound-free subculturing by retest method; format: functional; method in brief: as §3
[21] = test system: Streptococcus pyogenes; assay: Antibacterial activity against macrolide-resistant Streptococcus pyogenes 2368 harboring erm(B) gene after overnight incubation by agar dilution method
[22] = test system: Streptococcus pneumoniae; assay: Antibacterial activity against Streptococcus pneumoniae harboring mutation in L4 ribosomal protein after overnight incubation by agar dilution method; format: functional; method in brief: as §1
[23] = test system: Streptococcus pneumoniae; assay: Antibacterial activity against macrolide-resistant Streptococcus pneumoniae 3665 harboring mef(A) gene after 26 passages and 10 compound-free subculturing by retest method; format: functional
[24] = test system: Streptococcus pneumoniae; assay: Antibacterial activity against macrolide-resistant Streptococcus pneumoniae 1076 harboring erm(B) and mef(A) gene after overnight incubation by agar dilution method; format: functional
[25] = test system: Streptococcus pneumoniae; assay: Antibacterial activity against macrolide-susceptible Streptococcus pneumoniae 1077 after 29 passages and 10 compound-free subculturing by retest method; format: functional
[26] = test system: Streptococcus pneumoniae; assay: Antibacterial activity against macrolide-susceptible Streptococcus pneumoniae 7127 harboring S20N mutation in L4 ribosomal protein and A105V mutation in L22 ribosomal protein after 29 passages and 10 compound-free subculturing by retest method; format: functional
[27] = test system: Streptococcus pyogenes; assay: Antibacterial activity against macrolide-resistant Streptococcus pyogenes 2094 harboring erm(A) gene after overnight incubation by agar dilution method
[28] = test system: Streptococcus pyogenes; assay: Antibacterial activity against macrolide-resistant Streptococcus pyogenes 2368 harboring erm(B) gene after 18 passages and 10 compound-free subculturing by retest method
[29] = test system: Streptococcus pneumoniae; assay: Antibacterial activity against Streptococcus pneumoniae harboring mutation in 23S rRNA after overnight incubation by agar dilution method; format: functional; method in brief: as §1
[30] = test system: Streptococcus pneumoniae; assay: Antibacterial activity against macrolide-resistant Streptococcus pneumoniae 24 harboring erm(B) gene after overnight incubation by agar dilution method; format: functional
[31] = test system: Streptococcus pneumoniae; assay: Antibacterial activity against macrolide-resistant Streptococcus pneumoniae 3009 harboring mutation in 23S rRNA after 25 passages and 10 compound-free subculturing by retest method; format: functional
[32] = test system: Streptococcus pyogenes; assay: Antibacterial activity against macrolide-resistant Streptococcus pyogenes 237 harboring mutation in L4 ribosomal protein after 50 passages following overnight incubation by agar dilution method
[33] = Streptococcus pneumoniae, 24, read-out: MIC

Row | SMILES | MIC50 [1] [µg/mL] | MIC90 [1] [µg/mL] | MIC [2] [µg/mL] | MIC [4] [µg/mL] | MIC [5] [µg/mL] | MIC [6] [µg/mL] | MIC [7] [µg/mL] | MIC [8] [µg/mL] | MIC [10] [µg/mL] | MIC50 [11] [µg/mL] | MIC50 [12] [µg/mL] | MIC [14] [µg/mL] | MIC [15] [ng/mL] | MIC50 [16] [µg/mL] | MIC90 [16] [µg/mL] | MIC [18] [µg/mL] | MIC50 [19] [µg/mL] | MIC90 [19] [µg/mL] | MIC [20] [µg/mL] | MIC [21] [µg/mL] | also measured
1 | CCC[C@@H]1C[C@@H](C(=O)N[C@@H]([C@H]2O[C@H](SC)[C@H](O)[C@@H](O)[C@H]2O)[C@H](C)Cl)N(C)C1 [CLINDAMYCIN] | > 64 | > 64 | 0.06 (≈ 0.141 µM) | 0.03 (≈ 0.0706 µM) | 0.06 (≈ 0.141 µM) | 0.125 (≈ 0.294 µM) | 0.06 (≈ 0.141 µM) | 0.03 (≈ 0.0706 µM) | 0.016 (≈ 0.0376 µM) | 0.06 (≈ 0.141 µM) | > 64 | 8 (≈ 18.8 µM) | 1000 (≈ 2.35 µM) | 0.125 (≈ 0.294 µM) | > 64 | 0.03 (≈ 0.0706 µM) | 0.125 (≈ 0.294 µM) | 0.25 (≈ 0.588 µM) | > 64 | > 64 | MIC50 [3]: 0.06 µg/mL (≈ 0.141 µM); MIC90 [3]: 0.125 µg/mL (≈ 0.294 µM); MIC50 [9]: 0.06 µg/mL (≈ 0.141 µM); MIC [13, 33]: > 64 µg/mL; MIC [17]: 0.06 µg/mL (≈ 0.141 µM); MIC50 [22]: 0.06 µg/mL (≈ 0.141 µM); MIC90 [22]: 0.125 µg/mL (≈ 0.294 µM); MIC [23]: 0.03 µg/mL (≈ 0.0706 µM); MIC [24]: 64 µg/mL (≈ 151 µM); MIC [25]: 4 µg/mL (≈ 9.41 µM); MIC [26]: 0.06 µg/mL (≈ 0.141 µM); MIC [27]: 0.06 µg/mL (≈ 0.141 µM); MIC [28]: > 64 µg/mL; MIC [29]: 0.03 µg/mL (≈ 0.0706 µM); MIC [30]: > 64 µg/mL; MIC [31]: 1 µg/mL (≈ 2.35 µM)
2 | CC[C@H]1OC(=O)[C@@](C)(F)C(=O)[C@H](C)[C@@H](O[C@@H]2O[C@H](C)C[C@H](N(C)C)[C@H]2O)[C@](C)(OC)C[C@@H](C)C(=O)[C@H](C)[C@H]2N(CCCCn3cc(-c4cccc(N)c4)nn3)C(=O)O[C@]12C [SOLITHROMYCIN] | 0.5 (≈ 0.592 µM) | 1 (≈ 1.18 µM) | 0.25 (≈ 0.296 µM) | 0.03 (≈ 0.0355 µM) | 0.06 (≈ 0.071 µM) | 0.008 (≈ 0.00947 µM) | 0.016 (≈ 0.0189 µM) | 1 (≈ 1.18 µM) | 0.03 (≈ 0.0355 µM) | 0.125 (≈ 0.148 µM) | 0.03 (≈ 0.0355 µM) | 0.06 (≈ 0.071 µM) | 8 (≈ 0.00947 µM) | 0.03 (≈ 0.0355 µM) | 0.25 (≈ 0.296 µM) | 0.016 (≈ 0.0189 µM) | 0.03 (≈ 0.0355 µM) | 0.125 (≈ 0.148 µM) | 2 (≈ 2.37 µM) | 1 (≈ 1.18 µM) | MIC90 [11]: 0.25 µg/mL (≈ 0.296 µM); MIC90 [12]: 0.5 µg/mL (≈ 0.592 µM); MIC [13]: 0.06 µg/mL (≈ 0.071 µM); MIC [13, 33]: 0.06 µg/mL (≈ 0.071 µM); MIC [23]: 0.06 µg/mL (≈ 0.071 µM); MIC [24]: 1 µg/mL (≈ 1.18 µM); MIC [25]: 0.03 µg/mL (≈ 0.0355 µM); MIC [26]: 0.016 µg/mL (≈ 0.0189 µM); MIC [27]: 0.03 µg/mL (≈ 0.0355 µM); MIC [28]: 8 µg/mL (≈ 9.47 µM); MIC [29]: 0.002 µg/mL (≈ 0.00237 µM); MIC [30]: 0.004 µg/mL (≈ 0.00473 µM); MIC [31]: 0.03 µg/mL (≈ 0.0355 µM)
3 | CC[C@H]1OC(=O)[C@H](C)C(=O)[C@H](C)[C@@H](O[C@@H]2O[C@H](C)C[C@H](N(C)C)[C@H]2O)[C@](C)(OC)C[C@@H](C)C(=O)[C@H](C)[C@H]2N(CCCCn3cnc(-c4cccnc4)c3)C(=O)O[C@]12C [TELITHROMYCIN] | 8 (≈ 9.85 µM) | 16 (≈ 19.7 µM) | 0.5 (≈ 0.616 µM) | 0.06 (≈ 0.0739 µM) | 0.25 (≈ 0.308 µM) | 0.03 (≈ 0.0369 µM) | 0.03 (≈ 0.0369 µM) | 0.25 (≈ 0.308 µM) | 0.125 (≈ 0.154 µM) | 0.5 (≈ 0.616 µM) | 0.06 (≈ 0.0739 µM) | 0.25 (≈ 0.308 µM) | 8 (≈ 0.00985 µM) | 0.06 (≈ 0.0739 µM) | 0.5 (≈ 0.616 µM) | 0.5 (≈ 0.616 µM) | 0.06 (≈ 0.0739 µM) | 0.125 (≈ 0.154 µM) | > 64 | 8 (≈ 9.85 µM) | MIC [32]: 0.125 µg/mL (≈ 0.154 µM); MIC50 [3]: 0.125 µg/mL (≈ 0.154 µM); MIC90 [3]: 0.25 µg/mL (≈ 0.308 µM); MIC50 [9]: 0.125 µg/mL (≈ 0.154 µM); MIC90 [9]: 0.5 µg/mL (≈ 0.616 µM); MIC90 [11]: 1 µg/mL (≈ 1.23 µM); MIC90 [12]: 1 µg/mL (≈ 1.23 µM); MIC [17]: 0.5 µg/mL (≈ 0.616 µM); MIC50 [22]: 0.125 µg/mL (≈ 0.154 µM); MIC90 [22]: 0.25 µg/mL (≈ 0.308 µM); MIC [23]: 0.06 µg/mL (≈ 0.0739 µM); MIC [24]: 0.5 µg/mL (≈ 0.616 µM); MIC [25]: 0.125 µg/mL (≈ 0.154 µM); MIC [26]: 0.016 µg/mL (≈ 0.0197 µM); MIC [27]: 0.03 µg/mL (≈ 0.0369 µM); MIC [28]: > 64 µg/mL; MIC [29]: 0.03 µg/mL (≈ 0.0369 µM); MIC [30]: 0.25 µg/mL (≈ 0.308 µM); MIC [31]: 0.06 µg/mL (≈ 0.0739 µM)
